Assay results: ChEMBL document CHEMBL1156509, “Survival in the presence of antifungals: genome-wide expression profiling of Aspergillus niger in response to sublethal concentrations of caspofungin and fenpropimorph” (2007)
Calls of active or inactive are those of the source.

How the values were obtained:
[1] = system: Aspergillus niger; assay: Induction of GFP tagged PagsA-H2B expression in Aspergillus niger RD6.47 at 104.2 ug/mL by fluorescence microscopy; format: functional, organism-based
How it was run: (§1)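 agsA promoter-GFP reporters, cytoplasmic (JvD1.1) or nuclear H2B-targeted (RD6.47). Germlings pre-grown 6 h at 37 °C in 2× CM, exposed 3 h at 30 °C to seven 2-fold dilutions. GFP levels were scored by fluorescence microscopy as 0 (basal), 1 (intermediate) or 2 (high). Controls: gpdA-H2B-GFP strain MA26.1 (positive), N402 (negative).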

[2] = system: Aspergillus niger; assay: Induction of GFP tagged PagsA expression in Aspergillus niger JvD1.1 at 104.2 ug/mL by fluorescence microscopy; format: functional, organism-based; how it was run: as §1
[3] = system: Aspergillus niger; assay: Antifungal activity against Aspergillus niger JvD1.1 at 104.2 ug/mL by microtiter plate; format: functional, organism-based
How it was run: (§2)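 Reporter conidia (2×10^4 per well) were pre-grown 6 h at 37 °C in 2× CM in glass-bottom plates. An equal volume of a 2-fold dilution series (seven concentrations) was added, then 3 h at 30 °C. Medium was discarded and adherent germlings imaged. Growth inhibition was scored 0/1/2 from hyphal length.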

[4] = system: Aspergillus niger; assay: Antifungal activity against Aspergillus niger RD6.47 at 104.2 ug/mL by microtiter plate; format: functional, organism-based; how it was run: as §2
[5] = system: Aspergillus niger; assay: Effect on morphological changes in Aspergillus niger N402 germlings assessed as germ tube elongation and branching at 0.9 ug/mL after 5 hrs; format: functional, organism-based
How it was run: (§3)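 Compound or water control was added, then 1 h more at 37 °C. Adherent germlings were scored by microscopy, at least 50 per sample, as branched or unbranched. Branching index = branched/total germlings.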

[6] = system: Aspergillus niger; assay: Effect on morphological changes in Aspergillus niger N402 germlings assessed as increase in germ tube; format: functional, organism-based
How it was run: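 Bioreactor: 5×10^9 N402 conidia in 5 l fermentation medium, pH 3 controlled, 37 °C, 250 rpm. Compound in water (or water alone) added at 5 h, then 1 h further cultivation. At least 200 germlings per run were counted for germ tubes per germling and subapical branches. Mean ± S.D. from two independent runs.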

[7] = system: Aspergillus niger; assay: Effect on morphological changes in Aspergillus niger N402 germlings assessed as germ tube elongation and branching at 5 ug/mL after 5 hrs; format: functional, organism-based; how it was run: as §3
[8] = system: Aspergillus niger; assay: Effect on increase sub apical branching in Aspergillus niger N402 germlings assessed as branching index at 5 ug/mL after 5 hrs; format: functional; how it was run: as §3
[9] = system: Aspergillus niger; assay: Induction of agsA expression in Aspergillus niger N402 germlings; format: functional, organism-based
How it was run: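 RNA from 1 h-treated N402 bioreactor germlings (5 h pre-growth, FM pH 3, 37 °C) was hybridised to A. niger Affymetrix arrays, biological duplicate. Data were normalised; differential expression was taken as at least 1.5-fold change with p cutoff 0.05. Northern blots on the same RNA were used for validation.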

[10] = system: Aspergillus niger; assay: Effect on morphological changes in Aspergillus niger N402 germlings assessed as tip swelling at 0.9 ug/mL after 5 hrs; format: functional, organism-based
[11] = system: Aspergillus niger; assay: Induction of crhD gene expression in Aspergillus niger by microarray analysis relative to control; format: functional
How it was run: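 A. niger N402 conidia (5×10^9) grown in 5 L fermentation medium in a bioreactor at 37 °C, pH 3, 250 rpm. Drug in distilled H2O or H2O alone added at 5 h; mycelium harvested by filtration 1 h later and frozen in liquid nitrogen. cRNA hybridized to Affymetrix A. niger GeneChips, two independent bioreactor runs per condition; normalized, ≥1.5-fold change at p 0.05 cutoff.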

[12] = system: Aspergillus niger; assay: Effect on morphological changes in Aspergillus niger N402 germlings assessed as tip swelling at 5 ng/mL after 5 hrs; format: functional, organism-based
[13] = system: Aspergillus niger; assay: Effect on morphological changes in Aspergillus niger N402 germlings assessed as tip swelling at 5 ug/mL after 5 hrs; format: functional, organism-based
[14] = system: Aspergillus niger; assay: Effect on morphological changes in Aspergillus niger N402 germlings assessed as branching index at 50 ug/mL; format: functional
[15] = system: Aspergillus niger; assay: Effect on morphological changes in Aspergillus niger N402 germlings assessed as germ tube elongation and branching at 5 ng/mL after 5 hrs; format: functional, organism-based; how it was run: as §3

Compound	Activity [1]	Activity [2]	Activity [3]	Activity [4]	Activity [5]	Activity [6]	Activity [7]	Activity [8]	Activity [9]	Activity [10]	fold change (FC) [11]	Activity [12]	Activity [13]	Activity [14]	Activity [15]
CCCCCCC(=O)CCCCCC/C=C/C[C@@H](O)[C@H](O)[C@@](N)(CO)C(=O)O	inactive	inactive	inactive	inactive											
COC(=O)N(OC)c1ccccc1COc1ccn(-c2ccc(Cl)cc2)n1	inactive	inactive	Active	Active											
C[C@@H]1C[C@@H]([C@H](O)CC2CC(=O)NC(=O)C2)C(=O)[C@@H](C)C1	inactive	inactive	Active	Active											
CCCN(CC)CC1COC2(CCC(C(C)(C)C)CC2)O1 (stereo unspecified)	Active	Active	Active	Active											
CC(Cc1ccc(C(C)(C)C)cc1)CN1C[C@@H](C)O[C@@H](C)C1 (stereo partly specified) [FENPROPIMORPH]	Active	Active	Active	Active	Active	Active	Active	33%	Active	Active	1.51	Active	Active	30.5%	Active
